Assay outcomes deposited in PubChem by The Scripps Research Institute Molecular Screening Center.
A selection: hits, their analogues and other compounds. The true share with any hit is near 3.4%.
TAAR1 ag: human TAAR1 agonists, primary screen, Fluo-8 calcium fluorescence, CHO RD-HGA16 cells. vehicle wells 0%, saturating PEA agonist 100%. activation, % at 3 µM. AID 624467, 2012. Trace amine-associated receptor 1 (Homo sapiens), Q96RJ0. actives 0.99% (n = 360,000);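 active means activation above the mean activation of all test compounds in the run plus 3 SD, cut at about 38% in these data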
Target sequence (Q96RJ0 whole entry, looked up): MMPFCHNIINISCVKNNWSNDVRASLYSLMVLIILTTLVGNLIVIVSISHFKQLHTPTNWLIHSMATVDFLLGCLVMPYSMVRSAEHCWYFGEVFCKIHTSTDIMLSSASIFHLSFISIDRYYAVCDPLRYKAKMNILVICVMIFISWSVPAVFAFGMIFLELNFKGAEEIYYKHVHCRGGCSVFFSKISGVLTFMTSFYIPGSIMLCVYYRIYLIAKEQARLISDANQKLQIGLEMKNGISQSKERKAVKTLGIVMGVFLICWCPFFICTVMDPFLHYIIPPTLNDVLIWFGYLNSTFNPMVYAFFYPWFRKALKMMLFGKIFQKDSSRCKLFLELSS
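Benchmarks: low control DMSO, high control PEA (EC100); System: CHO RD-HGA16 cells carrying human TAAR1 plus Gα16; Detection: Fluo-8 fluorescence, 5 s baseline then 140 s kinetic read; Schedule: 17-24 h plating, Fluo-8 75 min 37 °C, 30 min RT; Read-out basis: % activation from peak over basal fluorescence ratio, DMSO-to-PEA scaled.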
CHRM1 agonist: human M1 muscarinic receptor agonists, primary screen, Fluo-8 calcium fluorescence, CHO-K1 cells, HTS | Muscarinic acetylcholine receptor M1 (Homo sapiens), P11229 | CHO-K1 hM1, agonist mode; 0% DMSO, 100% acetylcholine EC100 | activation, % at 3 µM | actives 0.33% (n = 360,000);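 active means activation above the run's mean compound activation plus 3 SD, cut at about 16% in these data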;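 further: peak over basal fluorescence ratio within a 140 s kinetic read after compound addition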
M1 PAM: human M1 muscarinic receptor positive allosteric modulators, primary screen, CHO-K1 cells, Fluo-8 calcium fluorescence, 1536-well; CHO-K1 hM1, ACh EC20; 0% = ACh EC20, 100% = maximal ACh; AID 588819, 2011; activation, % at 3 µM; actives 0.088% (n = 360,000); in the data active means activation above about 19%, passing the limit was not always enough
M1 antag: human M1 muscarinic receptor antagonists, primary screen, CHO-K1 cells, Fluo-8 calcium fluorescence, 1536-well | Muscarinic acetylcholine receptor M1 (Homo sapiens), P11229 | CHO-K1 hM1, ACh EC80 antagonist | inhibition, % at 3 µM | actives 1.3% (n = 360,000) | AID 588852, 2011;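 active means percent inhibition above its own plate's cutoff, namely the mean of that plate's compound wells plus 3 SD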;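 further: peak over basal fluorescence ratio during 140 s after agonist addition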
TAAR1 antagonist: human TAAR1 antagonists, primary screen, Fluo-8 calcium fluorescence, CHO RD-HGA16 cells; inhibition, % at 3 µM; actives 1.5% (n = 360,000); Trace amine-associated receptor 1 (Homo sapiens), Q96RJ0; antagonist;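 active means inhibition above a per-plate cutoff, the mean inhibition of test compounds on that plate plus 3 SD, cut at about 49% in these data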
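Test system – hTAAR1-expressing CHO RD-HGA16 cells, Gα16-coupled · Also added – β-PEA at EC80 concentration, post-compound challenge · Compound – 3 µM, single point · Incubation – dye loading 75 min at 37 °C, then 30 min room temperature · Measured by – Fluo-8 intracellular calcium dye fluorescence, real-time kinetic reads · Benchmarks – vehicle and agonist controls · Replicates – singlicate, one well per test compound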
nonsel antag count: nonselective antagonists in TAAR1 counter-screen cells, counter-screen for hTAAR1 antagonist project, cell-based, fluorescence, calcium; inhibition, % at 3 µM; shares compounds with TAAR1 antagonist; actives 77% (n = 2,400); counterscreen cell line, antagonist mode; in the data active means inhibition above about 22%;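 further: CHO-Ga16 host cells stimulated with ATP at an EC80 level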
TAAR1 antag conf: human TAAR1 antagonists, retest of hits, confirmation, cell-based, fluorescence. AID 651785, 2012. TAAR1-expressing cells, fluorescence antagonist read-out. shares compounds with TAAR1 antagonist. inhibition, % at 3 µM. actives 40% (n = 2,400); in the data active means inhibition above about 49%;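 further: CHO-Ga16 host cells challenged with agonist PEA near its EC80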
Ga16 nonsel ag: calcium activation in Ga16-expressing cells, counter-screen for TAAR1 antagonist project, cell-based, fluorescence | agonist counterscreen | shares compounds with TAAR1 antagonist | actives 18% (n = 2,400) | activation, % at 3 µM | AID 651953, 2012; in the data active means activation above about 12%
TAAR1 ag counter: TAAR1 activation by candidate antagonists – cell-based, fluorescence, counter-screen for TAAR1 antagonist project. actives 2% (n = 2,400). hTAAR1 cell line, agonist mode. shares compounds with TAAR1 antagonist. AID 651955, 2012. activation, % at 3 µM; in the data active means activation above about 37%;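 further: CHO cells stably expressing TAAR1 with calcium dye readout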
Each line names hits and unclear results; the compound was inactive in the other large screens (follow-up assays come after a bar, where shown).

CC(C)COc1ccc(C(=O)NNC(=O)c2ccc(=O)[nH]c2)cc1	TAAR1 antagonist 103 | nonsel antag count inactive | TAAR1 antag conf inactive | Ga16 nonsel ag inactive | TAAR1 ag counter inactive
O=C(c1cc(=O)[nH]c2ccccc12)N1CCN(S(=O)(=O)c2ccc3ccccc3c2)CC1	TAAR1 antagonist 67 | nonsel antag count 30 | TAAR1 antag conf inactive | Ga16 nonsel ag inactive | TAAR1 ag counter inactive
COc1cccc(C(NC(C)=O)c2nc(-c3ccc4ccccc4c3)cs2)c1 (stereo unspecified)	none
Cc1ccccc1OCc1nnc(SCC(=O)Nc2ccc3nc(SCC(=O)NC(C)(C)C)sc3c2)n1C	TAAR1 antagonist 61 | nonsel antag count 43 | TAAR1 antag conf 62 | Ga16 nonsel ag inactive | TAAR1 ag counter inactive
O=C(COc1ccccc1)Nc1cccc(-c2nnc(-c3ccccc3)o2)c1	TAAR1 antagonist 67 | nonsel antag count 38 | TAAR1 antag conf 51 | Ga16 nonsel ag inactive | TAAR1 ag counter inactive
C[C@@H]1CN([C@@H](C)CO)C(=O)CCCn2nncc2CO[C@H]1CN(C)C	none
COc1ccc(C2CC(=O)C(c3ccccc3C)=CN2Cc2ccccc2)cc1 (stereo unspecified)	TAAR1 antagonist 56 (no result: CHRM1 agonist, M1 PAM, M1 antag) | nonsel antag count inactive | TAAR1 antag conf inactive | Ga16 nonsel ag inactive | TAAR1 ag counter inactive
Cc1ccc(-n2cc(-c3ccccc3)c3c(N4CCN(C)CC4)ncnc32)cc1	none
COC(=O)c1c(-c2ccc(F)cc2)csc1NC(=O)c1ccco1	TAAR1 antagonist 57.7 | nonsel antag count inactive | TAAR1 antag conf inactive | Ga16 nonsel ag inactive | TAAR1 ag counter inactive
c1ccc(Cn2ncc3c(NCc4ccco4)ncnc32)cc1	none
CCCCCNC(=O)C(c1cccc2ccccc12)n1c(=O)c(-c2cc3ccccc3[nH]2)nc2ccccc21 (stereo unspecified)	none (no result: CHRM1 agonist, M1 PAM, M1 antag)
COCCn1c(SCC(=O)N2CCCCCC2)nc2c([nH]c3ccccc32)c1=O	none
CCCCNC(=O)C1CC(c2cccc([N+](=O)[O-])c2)=NO1 (stereo unspecified)	none
Cn1c(/C=C(\C#N)C(N)=S)ccc1-c1ccc(Br)cc1	TAAR1 antagonist 67 | nonsel antag count 25 | TAAR1 antag conf inactive | Ga16 nonsel ag inactive | TAAR1 ag counter inactive
COc1cc(/C=C2/CCC/C(=C\c3cc(O)c(OC)c(Cl)c3)C2=O)cc(Cl)c1O	TAAR1 antagonist 58 | nonsel antag count 42 | TAAR1 antag conf inactive | Ga16 nonsel ag inactive | TAAR1 ag counter inactive
COC(=O)/C=C/c1ccccc1CN1[C@@H](CC(=O)OC)c2ccccc2S1(=O)=O	TAAR1 antagonist 107 | nonsel antag count inactive | TAAR1 antag conf inactive | Ga16 nonsel ag inactive | TAAR1 ag counter inactive
CCN1/C(=C/c2ccc3cc(C)ccc3[n+]2C)Sc2ccc3sccc3c21	none
CCOC(=O)[C@]12CCCC=C1N(Cc1ccco1)C(=O)[C@H](CC(=O)NCC1CCCCC1)C2	none (no result: CHRM1 agonist, M1 PAM, M1 antag)
Cc1nn(-c2ccccc2)c(N2CCCC2)c1/C=N/NC(=O)c1ccccc1O	none
COc1ccc(S(=O)(=O)c2cnc3ccc(OC)cc3c2N2CCC3(CC2)OCCO3)cc1	M1 antag 28, TAAR1 antagonist 72 | nonsel antag count 25 | TAAR1 antag conf 50 | Ga16 nonsel ag inactive | TAAR1 ag counter inactive
CCC1CN(C(=O)N2CCC(C(=O)NCc3ccccc3OC)CC2)c2ccccc2O1 (stereo unspecified)	none
O=C(Nc1ccc(Cl)c(S(=O)(=O)N2CCOCC2)c1)c1ccc2c(c1)OCO2	TAAR1 antagonist 66 | nonsel antag count 32 | TAAR1 antag conf inactive | Ga16 nonsel ag 15 | TAAR1 ag counter inactive
COc1cc(CNC(=O)OC2CC3CC2[C@H]2CCCCN2C3=O)cc(OC)c1 (stereo partly specified)	none (no result: CHRM1 agonist, M1 PAM, M1 antag)
N#CC(C#N)=C1C=CC=CN1/C(=C\c1ccccc1Cl)C(=O)c1ccccc1	TAAR1 antagonist 56.2 | nonsel antag count 49.0 | TAAR1 antag conf 58.8 | Ga16 nonsel ag inactive | TAAR1 ag counter inactive
O=C1CCC(=O)N1c1ccc(NC2CCN(Cc3ccccc3)CC2)c([N+](=O)[O-])c1	none
O=C1c2cccc(-c3ccc(C(F)(F)F)cc3)c2C2CC=CCN12 (stereo unspecified)	none
O=C(Nc1cccc(S(=O)(=O)C(F)F)c1)c1ccc(Cl)c(S(=O)(=O)N2CCOCC2)c1	TAAR1 antagonist 74 | nonsel antag count 50 | TAAR1 antag conf 65 | Ga16 nonsel ag 19 | TAAR1 ag counter inactive
Cc1cc(SCC(=O)N/N=C/c2ccc(O)c(O)c2O)c(C)cc1Br	none
COc1ccc(-n2cc(-c3ccccc3)c3c(NN4CCOCC4)ncnc32)cc1	TAAR1 antagonist 56.3 | nonsel antag count 25.3 | TAAR1 antag conf inactive | Ga16 nonsel ag inactive | TAAR1 ag counter inactive
CC(C)(C)OC(=O)N1CCC(C(=O)Nc2ccc(C(=O)NCCc3ccccc3)cc2)CC1	none
O=C(Cc1c[nH]c2ccccc12)Nc1ccc(Nc2cccnc2)c(-c2ccc(-c3ccccc3)cc2F)c1	TAAR1 antagonist 58 (no result: CHRM1 agonist, M1 PAM, M1 antag) | nonsel antag count 33 | TAAR1 antag conf inactive | Ga16 nonsel ag inactive | TAAR1 ag counter inactive
COc1ccc(NC(=O)c2ccc(C#N)cc2)cc1NS(=O)(=O)c1ccc(F)cc1	TAAR1 antagonist 70.5 | nonsel antag count inactive | TAAR1 antag conf inactive | Ga16 nonsel ag inactive | TAAR1 ag counter inactive
O=C(NCCc1ccccc1)C1CCN(c2ncccn2)CC1	none
COc1ccccc1N(C)S(=O)(=O)c1ccc(C(=O)N(C)Cc2ccc(OC(F)F)cc2)cc1	M1 antag 26.7, TAAR1 antagonist 84.6 | nonsel antag count 44.7 | TAAR1 antag conf 74.0 | Ga16 nonsel ag 13.0 | TAAR1 ag counter inactive
